Measurements reported in article PMC7845017 (ACS Central Science, 2021).

Experiments:
Assay in all cases: Broth microdilution MIC
P. aeruginosa PAO1 = format: cell-based, Pseudomonas aeruginosa; details: P. aeruginosa PAO1, Müller-Hinton medium, 16–20 h at 37 °C; at least two independent duplicates
How it was run: (§1)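 MIC reported in μg/mL. Each strain was grown in Müller-Hinton medium and incubated for 16–20 h at 37 °C. Every strain was tested in at least two independent duplicates.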

A. baumannii ATCC 19606 = format: cell-based, Acinetobacter baumannii; details: A. baumannii ATCC 19606, Müller-Hinton medium, 16–20 h at 37 °C; at least two independent duplicates
How it was run: as §1

E. coli W3110 = format: cell-based, Escherichia coli; details: E. coli W3110, Müller-Hinton medium, 16–20 h at 37 °C; at least two independent duplicates
How it was run: as §1

K. pneumoniae NCTC418 = format: cell-based, Klebsiella pneumoniae; details: K. pneumoniae NCTC418, Müller-Hinton medium, 16–20 h at 37 °C; at least two independent duplicates
How it was run: as §1

Substance | P. aeruginosa MIC (P. aeruginosa PAO1) | A.baumannii MIC (A. baumannii ATCC 19606) | E. coli MIC (E. coli W3110) | K. pneumoniae MIC (K. pneumoniae NCTC418)
KYKKALKKLAKLL [rac-SB1] | 2 µg/mL | 2 µg/mL | 1 µg/mL | 16 µg/mL
VQWRAIRVRVIR [sr-DJK5] | >64 µg/mL | >64 µg/mL | 16 µg/mL | >64 µg/mL
polymyxin B [PMB, reference compound] | 0.25 µg/mL | 0.25 µg/mL | 0.25 µg/mL | 0.25 µg/mL
ILPWKWPWWPWRR [sr-Indo] | >64 µg/mL | 8 µg/mL | 16 µg/mL | 16 µg/mL

The next lines start with the values.

P. aeruginosa MIC (P. aeruginosa PAO1) | A.baumannii MIC (A. baumannii ATCC 19606) | E. coli MIC (E. coli W3110) | K. pneumoniae MIC (K. pneumoniae NCTC418) | Substance
>64 µg/mL | >64 µg/mL | 16 µg/mL | >64 µg/mL | KYKKALKKLAKLL [sr^3/1-SB1]
>64 µg/mL | >64 µg/mL | 16 µg/mL | >64 µg/mL | KYKKALKKLAKLL [sr^1/3-SB1]
>64 µg/mL | >64 µg/mL | 32 µg/mL | >64 µg/mL | KYKKALKKLAKLL [sr-SB1]
